# Experimental data gathered from unrelated publications.
# Protocols differ between the studies behind these lines.
# PIK3CA: Phosphatidylinositol 4,5-bisphosphate 3-kinase catalytic subunit alpha isoform (PIK3CA, Homo sapiens, UniProt P42336)
# PIK3CA H1047Y: Phosphatidylinositol 4,5-bisphosphate 3-kinase catalytic subunit alpha isoform (PIK3CA, Homo sapiens, UniProt P42336, H1047Y)
# PIK3CA C420R: Phosphatidylinositol 4,5-bisphosphate 3-kinase catalytic subunit alpha isoform (PIK3CA, Homo sapiens, UniProt P42336, C420R)
# PIK3CA E545A: Phosphatidylinositol 4,5-bisphosphate 3-kinase catalytic subunit alpha isoform (PIK3CA, Homo sapiens, UniProt P42336, E545A)
# PIK3CA H1047L: Phosphatidylinositol 4,5-bisphosphate 3-kinase catalytic subunit alpha isoform (PIK3CA, Homo sapiens, UniProt P42336, H1047L)
# PIK3CA E542K: Phosphatidylinositol 4,5-bisphosphate 3-kinase catalytic subunit alpha isoform (PIK3CA, Homo sapiens, UniProt P42336, E542K)
# PIK3CA Q546K: Phosphatidylinositol 4,5-bisphosphate 3-kinase catalytic subunit alpha isoform (PIK3CA, Homo sapiens, UniProt P42336, Q546K)
# PIK3CA M1043I: Phosphatidylinositol 4,5-bisphosphate 3-kinase catalytic subunit alpha isoform (PIK3CA, Homo sapiens, UniProt P42336, M1043I)
Structure (SMILES),target,test,setting,remaining binding [%]
CN(C)c1ncc(F)c(-c2cnn3ncccc23)n1,PIK3CA,binding,1 µM,77
O=C(Nc1cnc(Oc2ccc(F)cc2)nc1)N1CCc2ncccc2[C@@H]1c1ccc(F)cc1,PIK3CA H1047Y,"cell-free assay, competition with immobilised ligand",1 µM,100
O=C(c1ccc(Nc2ncc(Cl)c(-c3ccc(Cl)s3)n2)cc1)N1CCC(N2CCCC2)CC1,PIK3CA C420R,"binding, competition with immobilised ligand",1 µM,100
N[C@H]1CCN(c2nccc(-c3cnn4ncccc34)n2)C1,PIK3CA,binding,1 µM,100
COc1cnc(Nc2cccc(S(N)(=O)=O)c2)nc1N1CCN(c2ccccc2)CC1,PIK3CA H1047Y,"binding, competition with immobilised ligand",1 µM,74
c1cncc(-c2cccc(Nc3nccc(NC4CCCCC4)n3)c2)c1,PIK3CA E545A,"binding, competition with immobilised ligand",10 µM,80
O=C(c1ccc(Nc2nccc(-c3cc4ccccc4s3)n2)cc1)N1CCC(N2CCCC2)CC1,PIK3CA H1047L,"binding, competition with immobilised ligand",1 µM,100
COc1cnc(Nc2cccc(S(N)(=O)=O)c2)nc1N1CCN(c2ccccc2)C(=O)C1,PIK3CA C420R,"binding, competition with immobilised ligand",1 µM,95
CN(c1nccc(-c2cnn3ncccc23)n1)C1CC1,PIK3CA E542K,binding,1 µM,56
C[C@@H](c1ccc(-n2cnc3c(N)ncnc32)cc1)N1CCc2nn(C)c(Cc3ccccc3)c2C1=O,PIK3CA,"binding, competition with immobilised ligand",0.1 µM,82
Cc1cnn2ncc(-c3ccnc(N(C)C)n3)c2c1,PIK3CA H1047Y,binding,1 µM,98
C=CC(=O)N1CCC(C(=O)NCC(=O)N2CCN(c3nc(-c4cnc(N)nc4C(F)F)nc(N4CCOCC4)n3)CC2)CC1,PIK3CA H1047Y,"binding, competition with immobilised ligand",1 µM,5.9
CCN1CCN(Cc2ccc(C(=O)Nc3ccc(C)c(Oc4ccc5c(c4)CC(=O)N5)c3)cc2C(F)(F)F)CC1,PIK3CA Q546K,"binding, competition with immobilised ligand",1 µM,100
CN(C)C(=O)Cn1cc(-c2nc([C@@](C)(c3ccc(-c4cnc(N)nc4)cc3)C3CC3)no2)cn1,PIK3CA E542K,"cell-free assay, competition with immobilised ligand",1 µM,79
CN(C)c1nccc(-c2cnn3ncccc23)n1,PIK3CA,binding,1 µM,97
CN1CCN(c2ccc(Nc3nccc(-c4cccc([N+](=O)[O-])c4)n3)cc2C(F)(F)F)CC1,PIK3CA H1047L,binding,10 µM,4.8
COc1ncc2cc3ccccc3nc2c1C#N,PIK3CA H1047Y,"cell-free assay, competition with immobilised ligand",5 µM,86
O=C(NCC1CCOCC1)c1n[nH]cc1NC(=O)c1c(F)cccc1F,PIK3CA C420R,"binding, competition with immobilised ligand",1 µM,100
Cc1c(C(=O)O)cc(-c2ccc(C3CCNCC3)cc2)c2ccc(-c3ccc(C(F)(F)F)cc3)cc12,PIK3CA M1043I,"cell-free assay, competition with immobilised ligand",1 µM,100
CC1CCCN1c1nccc(-c2cnn3ncccc23)n1 (stereo not shown),PIK3CA M1043I,binding,1 µM,100
CO[C@@H](C)c1c(Nc2ccc([C@@H](N(C)C(=O)C3CCS(=O)(=O)CC3)C(F)(F)F)cc2)cnc2cc(Cl)nn12,PIK3CA H1047L,"cell-free assay, competition with immobilised ligand",1 µM,98
Cc1cnc(Nc2ccc(C(=O)N3CCC(N4CCCC4)CC3)cc2)nc1-c1cc2ccccc2s1,PIK3CA H1047L,"binding, competition with immobilised ligand",1 µM,97
O=C(Nc1cccnn1)N1CC(C/C=C/c2cncc(Oc3ccc(C(F)(F)F)cn3)n2)C1,PIK3CA C420R,"cell-free assay, competition with immobilised ligand",1 µM,66
CNC(=O)[C@@H]1CC[C@@H](n2c(-c3ccc4cnccc4c3)nc3ccc(C(=O)NCc4cccc(C(N)=O)c4)cc32)C1,PIK3CA Q546K,"binding, competition with immobilised ligand",1 µM,100
CN(C(=O)c1ccccc1)c1cc(N(C)c2ccc3c(c2)CCc2ccc(C(=O)NCCN4CCOCC4)cc2C3=O)ccc1F,PIK3CA C420R,"cell-free assay, competition with immobilised ligand",1 µM,91
O=C(NCCCN1CCOCC1)c1ccc(Nc2nccc(-c3cc4ccccc4s3)n2)cc1,"Phosphatidylinositol 4,5-bisphosphate 3-kinase catalytic subunit alpha isoform (PIK3CA, Homo sapiens, UniProt P42336, I800L)","binding, competition with immobilised ligand",1 µM,13
Nc1ncc2c(n1)-c1c([nH]c3ccc(C#CC4CC4)cc13)CCCC2,PIK3CA M1043I,"binding, competition with immobilised ligand",1 µM,62
O=c1nc(-c2ccccn2)sc2ccccc12,PIK3CA E545A,"cell-free assay, competition with immobilised ligand",1 µM,92
O=C(Nc1c[nH]nc1C(=O)NC1CCNCC1)c1cc(F)cc(F)c1,PIK3CA M1043I,"binding, competition with immobilised ligand",1 µM,100
C[C@@H]1CN(c2cc(-c3n[nH]c4ccc(OC5(C)CC5)cc34)ncn2)C[C@H](C)O1,PIK3CA C420R,"cell-free assay, competition with immobilised ligand",0.1 µM,72
O=C(NCCCN1CCOCC1)c1ccc(Nc2ncc(Cl)c(-c3ccc(Cl)s3)n2)cc1,PIK3CA E542K,"binding, competition with immobilised ligand",1 µM,100
